Experimental findings from ChEMBL document CHEMBL1142985, “Antineoplastic agents. 550. Synthesis of 10b(s)-epipancratistatin from (+)-narciclasine” (2007) are described below.

Common to all, as to assay type: functional
The subject of test [1] is BXPC-3. In words: Growth inhibition of human BXPC3 cells after 48 hrs. The settings on record: BXPC-3, 48 h. In short, it runs like this: (§1)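 NCI sulforhodamine B assay. Cells in 5% fetal bovine serum/RPMI1640 seeded, grown 24 h, then exposed to serial compound dilutions for 48 h. Fixed with trichloroacetic acid, stained with sulforhodamine B, optical density read on a plate reader. GI50 taken as the concentration causing a 50% reduction in net protein increase.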

Test [2] has as its system NCI-H460. In words: Growth inhibition of human NCI-H460 cells after 48 hrs. The following applies: NCI-H460, 48 h. In a few lines: as §1
Test [3] concerns KM-20L2. In words: Growth inhibition of human KM20L2 cells after 48 hrs. The following applies: KM-20L2, 48 h. In a few lines: as §1
Test [4] concerns DU-145. As to the kind of experiment: Growth inhibition of human DU145 cells after 48 hrs. The settings on record: DU-145, 48 h. In a few lines:
as §1

Test [5] relates to P388. As to the kind of experiment: Growth inhibition of murine P388 cells after 48 hrs. The settings on record: Mus musculus, P388, 48 h; read-out: ED50 (the source's name). In a few lines: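 Mouse leukemia P388 cells held 24 h in 10% horse serum/Fisher medium, then incubated 48 h with serial compound dilutions. Cell numbers counted on a Coulter particle counter; ED50 taken as the concentration giving 50% growth inhibition.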

The test system of test [6] is MCF7. In words: Growth inhibition of human MCF7 cells after 48 hrs. The following applies: MCF7, 48 h. In short, it runs like this: as §1
Test [7] relates to SF-268. In words: Growth inhibition of human SF268 cells after 48 hrs. The following applies: SF-268, 48 h. In a few lines:
as §1

Values after ≈ are worked out from the molar mass of the structure shown. A value given as a limit tells only on which side of the number the result lay.

On to `CC(=O)O[C@@H]1[C@@H](OC(C)=O)[C@H](O)[C@@]2(O)c3cc4c(c(O)c3C(=O)N[C@H]2[C@@H]1OC(C)=O)OCO4`, for which the GI50 in test [1], in test [2], in test [3], in test [4], in test [6] and in test [7] was over 10 µg/mL each time. Further, the EC50 in test [5] is over 10 µg/mL.
`CC(=O)O[C@H]1[C@@H](OC(C)=O)[C@@H]2NC(=O)c3c(cc4c(c3O)OCO4)[C@@]23OC(=S)O[C@H]3[C@@H]1OC(C)=O`: the GI50 in test [1], in test [2], in test [3], in test [4], in test [6] and in test [7] was over 1 µg/mL throughout. Besides, in test [5], the EC50 was over 1 µg/mL.
For `CC(=O)O[C@@H]1[C@@H](OC(C)=O)[C@H](OC(C)=O)[C@H]2c3cc4c(c(O)c3C(=O)N[C@H]2[C@@H]1OC(C)=O)OCO4`, the GI50 came out at 1.8 µg/mL (≈ 3.65 µM) in test [1]; 1.3 µg/mL (≈ 2.63 µM) in test [2]; 1.8 µg/mL (≈ 3.65 µM) in test [3]; 1.4 µg/mL (≈ 2.84 µM) in test [4]; 2 µg/mL (≈ 4.05 µM) in test [6]; 3 µg/mL (≈ 6.08 µM) in test [7]. The EC50 in test [5] is 0.2 µg/mL (≈ 0.405 µM).
In the case of `O=C1N[C@H]2[C@H](O)[C@H](O)[C@@H](O)[C@H](O)[C@H]2c2cc3c(c(O)c21)OCO3`, the GI50 in test [1] was found to be 0.32 µg/mL (≈ 0.984 µM); in test [2] it was 0.23 µg/mL (≈ 0.707 µM); in test [3] it was 0.31 µg/mL (≈ 0.953 µM); in test [4] it was 0.21 µg/mL (≈ 0.646 µM); in test [6], 0.27 µg/mL (≈ 0.83 µM); in test [7], 0.26 µg/mL (≈ 0.799 µM). Further, the EC50 in test [5] worked out at 0.14 µg/mL (≈ 0.43 µM).
`CC(=O)O[C@@H]1[C@@H](OC(C)=O)[C@H](O)[C@H]2c3cc4c(c(O)c3C(=O)N[C@H]2[C@@H]1OC(C)=O)OCO4`: the GI50 in test [1], in test [2], in test [3], in test [4], in test [6] and in test [7] was over 1 µg/mL in each case. Moreover, in test [5], the EC50 was over 1 µg/mL.
For the molecule `COC(=O)C(=O)Oc1c2c(cc3c1C(=O)N(C(=O)C(=O)OC)[C@H]1[C@H](OC(C)=O)[C@H](OC(C)=O)[C@@H](OC(C)=O)[C@H](OC(C)=O)[C@@]31OC(=O)C(=O)OC)OCO2`, the GI50 in test [1], in test [2], in test [3], in test [4], in test [6] and in test [7] was over 10 µg/mL throughout. Moreover, the EC50 in test [5] is over 10 µg/mL.
`CC(=O)Oc1c2c(cc3c1C(=O)N[C@H]1[C@H](OC(C)=O)[C@H](OC(C)=O)[C@@H](OC(C)=O)[C@H](O)[C@@]31O)OCO2`: the GI50 in test [1] was 14.4 µg/mL (≈ 28.3 µM); in test [2] it was over 10 µg/mL; in test [3], 3.6 µg/mL (≈ 7.07 µM); in test [4], 4.3 µg/mL (≈ 8.44 µM); in test [6], 5.2 µg/mL (≈ 10.2 µM); in test [7] it was 9.9 µg/mL (≈ 19.4 µM). Further, the EC50 in test [5] was 1.7 µg/mL (≈ 3.34 µM).
Take `CC(=O)Oc1c2c(cc3c1C(=O)N[C@H]1[C@H](OC(C)=O)[C@H](OC(C)=O)[C@@H](OC(C)=O)[C@H](OC(C)=O)[C@@]31O)OCO2`: the GI50 in test [1], in test [2], in test [3], in test [4], in test [6] and in test [7] was over 10 µg/mL in each case. Further, the EC50 in test [5] came out at 8.9 µg/mL (≈ 16.1 µM).
As for `CC(=O)O[C@@H]1[C@H](OC(C)=O)[C@@H](OC(C)=O)C=C2c3cc4c(c(O)c3C(=O)N[C@H]21)OCO4`, the GI50 came out at 0.011 µg/mL (≈ 0.0254 µM) in test [1]; 0.033 µg/mL (≈ 0.0761 µM) in test [2]; 0.051 µg/mL (≈ 0.118 µM) in test [3]; 0.028 µg/mL (≈ 0.0646 µM) in test [4]; 0.06 µg/mL (≈ 0.138 µM) in test [6]; 0.16 µg/mL (≈ 0.369 µM) in test [7]. The EC50 in test [5] was found to be 0.013 µg/mL (≈ 0.03 µM).
With `CC(=O)O[C@H]1[C@@H](OC(C)=O)[C@@H]2NC(=O)c3c(cc4c(c3O)OCO4)[C@@]23OC(=O)O[C@H]3[C@@H]1OC(C)=O`, the GI50 was 3.1 µg/mL (≈ 6.28 µM) in test [1]; 2.9 µg/mL (≈ 5.88 µM) in test [2]; 2.8 µg/mL (≈ 5.68 µM) in test [3]; 1.5 µg/mL (≈ 3.04 µM) in test [4]; 4.9 µg/mL (≈ 9.93 µM) in test [6]; 7.5 µg/mL (≈ 15.2 µM) in test [7]. Moreover, the EC50 in test [5] stood at 1.5 µg/mL (≈ 3.04 µM).
Consider `CC(=O)Oc1c2c(cc3c1C(=O)N[C@@H]1C3=C[C@H](OC(C)=O)[C@@H](OC(C)=O)[C@H]1OC(C)=O)OCO2`, for which the GI50 in test [1] amounted to 0.16 µg/mL (≈ 0.337 µM); in test [2], 0.28 µg/mL (≈ 0.589 µM); in test [3], 0.043 µg/mL (≈ 0.0904 µM); in test [4], 0.023 µg/mL (≈ 0.0484 µM); in test [6] it was 0.088 µg/mL (≈ 0.185 µM); in test [7], 0.055 µg/mL (≈ 0.116 µM). Besides, in test [5], the EC50 was determined as 0.027 µg/mL (≈ 0.0568 µM).
On to `O=C1N[C@@H]2C(=C[C@H](O)[C@@H](O)[C@H]2O)c2cc3c(c(O)c21)OCO3` [NARCICLASINE], for which the GI50 in test [1] came out at 0.0035 µg/mL (≈ 0.0114 µM); in test [2] it was 0.0084 µg/mL (≈ 0.0273 µM); in test [3], 0.0032 µg/mL (≈ 0.0104 µM); in test [4], 0.0032 µg/mL (≈ 0.0104 µM); in test [6], 0.0032 µg/mL (≈ 0.0104 µM); in test [7], 0.0031 µg/mL (≈ 0.0101 µM). The EC50 in test [5] is 0.0012 µg/mL (≈ 0.00391 µM).
On to `O=C1N[C@H]2[C@H](O)[C@H](O)[C@@H](O)[C@H](O)[C@@H]2c2cc3c(c(O)c21)OCO3` [PANCRATISTATIN], for which the GI50 in test [1] was determined as 0.02 µg/mL (≈ 0.0615 µM); in test [2], 0.032 µg/mL (≈ 0.0984 µM); in test [3], 0.025 µg/mL (≈ 0.0769 µM); in test [4] it was 0.015 µg/mL (≈ 0.0461 µM); in test [6] it was 0.023 µg/mL (≈ 0.0707 µM); in test [7], 0.014 µg/mL (≈ 0.043 µM). In test [5], the EC50 was 0.017 µg/mL (≈ 0.0523 µM).
